Results: ChEMBL document CHEMBL5329148, “Visible and NIR light photoactivatable o-hydroxycinnamate system for efficient drug release with fluorescence monitoring” (RSC Med Chem, 2023)
Each block holds one molecule with its values, some of them ahead of it.

Experiments:
[1] = Lipophilicity, logP of compound in n-Octanol/water; type: physicochemical
[2] = Drug uptake in human A549 cells at 10 uM incubated for 1 hr by FACS analysis; type: ADME, cell-based; details: a549, 1 h
Summary of the method: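 A549 cells (1.5 × 10^5/well) were washed and given 10 µM compound in medium with 1% DMSO for 0, 0.5, 1 or 2 h at 37 °C. They were irradiated in PBS with visible light (400–700 nm, 11 mW) for 10 min, then trypsinized and resuspended in HBSS. Blue coumarin fluorescence was read by flow cytometry on about 10000 cells.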

A549 [3] = experiment: Photo-induced drug release in human A549 cells assessed as increase in blue fluorescence at 10 uM incubated for 1 hr prior to PBS washout followed by visible light irradiation for 2 mins and further incubated for 10 mins by fluorescence imaging analysis; type: ADME, cell-based; details: a549, 1 h
Summary of the method: (§1)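 A549 cells (2 × 10^5/well, seeded a day before) received 10 µM compound for 1 h at 37 °C in the dark and were washed with cold PBS. They were irradiated with 400–700 nm light (11 mW) for 0, 2, 5, 10, 15, 20 or 30 min, then held 10 min. Blue-channel fluorescence was imaged and given as the mean of 30 cells, fitted to an exponential.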

A549 [4] = experiment: Photo-induced drug release in human A549 cells assessed as increase in blue fluorescence at 10 uM incubated for 1 hr prior to PBS washout followed by visible light irradiation and further incubated for 10 mins by fluorescence imaging analysis; type: ADME, cell-based; details: a549, 1 h, TDE = time-dependent effect; summary of the method: as §1
[5] = Drug localization in human A549 cells mitochondria at 10 uM incubated for 1 hr prior to PBS washout followed by visible light irradiation for 10 mins by inverted fluorescence microscopy analysis; type: ADME; details: a549, 1 h
Summary of the method: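 A549 cells were loaded with 10 µM compound in complete DMEM for 1 h at 37 °C, washed, and irradiated in PBS with 400–700 nm light (11 mW) for 10 min. Mito Red (100 nM, 15 min) was added before a PBS wash. Coumarin signal was imaged at ex/em 350/460 nm and Mito Red at 550/580 nm. Overlap was taken from a scatter plot as Pearson's correlation coefficient.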

A549 [6] = experiment: Induction of mitochondrial membrane depolarization in human A549 cells after 30 mins by JC-1 dye staining based FACS analysis (reference value: 5.3 +/- 1.1 %); type: functional; details: 0.5 h
A549 [7] = experiment: Induction of mitochondrial membrane depolarization in human A549 cells after 1 hr by JC-1 dye staining based FACS analysis (reference value: 5.3 +/- 1.1 %); type: functional
A549 [8] = experiment: Photocytotoxicity in human A549 cells assessed as reduction in cell viability preincubated for 1 hr followed by visible light irradiation for 30 mins and measured after 72 hrs by MTT assay; type: functional, cell-based; details: for IC50: A549, light or radiation study
Summary of the method: (§2)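 A549 or MCF7 cells (9000/well, grown 24 h) were given compound in medium with ≤1% DMSO for 1 h at 37 °C in the dark, washed twice and placed in PBS. They were irradiated with 400–700 nm light (11 mW) for 10, 20 or 30 min, then incubated 72 h in the dark. Viability was read by MTT (2 h, 37 °C), with formazan in DMSO at 570 nm. Unirradiated wells served as dark control.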

A549 [9] = experiment: (§3) Dark toxicity in human A549 cells assessed as reduction in cell viability incubated for 72 hrs by MTT assay; type: cell-based; details: a549, 72 h, time 72 hrs
Summary of the method: (§4)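 Cells seeded at 9000/well in DMEM with 10% FBS, grown 24 h at 37 °C in 5% CO2. Compound in medium with ≤1% DMSO for 1 h at 37 °C in the dark, washed twice with PBS, kept unirradiated, then incubated 72 h in the dark. MTT (5 mg mL-1 stock) added for 2 h at 37 °C, formazan dissolved in DMSO, absorbance read at 570 nm.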

A549 [10] = experiment: Dark toxicity in human A549 cells assessed as reduction in cell viability upto 20 uM incubated for 72 hrs by MTT assay; type: cell-based; details: a549, 72 h; summary of the method: as §4
A549 [11] = experiment: Photocytotoxicity in human A549 cells assessed as reduction in cell viability at 5 uM preincubated for 1 hr followed by visible light irradiation upto 30 mins and measured after 72 hrs by MTT assay; type: functional, cell-based; details: time 73.5 hrs, TDE = time-dependent effect; summary of the method: as §2
MCF7 = experiment: Photocytotoxicity in human MCF7 cells assessed as reduction in cell viability preincubated for 1 hr followed by visible light irradiation for 30 mins and measured after 72 hrs by MTT assay; type: functional, cell-based; details: MCF7, light or radiation study; summary of the method: as §2
A549 [12] = experiment: Photocytotoxicity in human A549 cells assessed as reduction in cell viability at 10 uM preincubated for 1 hr followed by two-photon NIR light irradiation for 5 mins and measured after 72 hrs by MTT assay; type: functional; details: time 4385 min, 73.08 h
Summary of the method: (§5)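 A549 cells (9000/well) were treated with compound for 1 h at 37 °C in the dark, then moved to PBS. They were irradiated with a two-photon femtosecond laser (800 nm, 50 mW) for 0, 5, 10, 15 or 20 min, then incubated 72 h in the dark in medium. Viability was read by MTT over 2 h, with formazan in DMSO at 570 nm. Unirradiated wells served as dark control.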

A549 [13] = experiment: Photocytotoxicity in human A549 cells assessed as reduction in cell viability at 10 uM preincubated for 1 hr followed by two-photon NIR light irradiation for 10 mins and measured after 72 hrs by MTT assay; type: functional; details: time 4390 min, 73.17 h; summary of the method: as §5
A549 [14] = experiment: Photocytotoxicity in human A549 cells assessed as reduction in cell viability at 10 uM preincubated for 1 hr followed by two-photon NIR light irradiation for 20 mins and measured after 72 hrs by MTT assay; type: functional; details: time 4400 min, 73.33 h; summary of the method: as §5
[15] = Drug release in 1: 9 DMSO/PBS at pH 7 at 50 uM under visible light irradiation upto 20 mins by emission spectroscopy; type: ADME; details: buffer, pH 7, 20 min
Summary of the method: (§6)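 Drug release was measured across pH 4–9. Solutions of 50 µM in 1:9 DMSO/buffer were irradiated with 400–700 nm light (11 mW) at 2 cm and 25 °C, in 2-min steps over 0–20 min. Release was taken from coumarin reporter emission (ex 385 nm, em 475 nm). A dark control received no light.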

[16] = Drug release in 1: 9 DMSO/PBS at pH 9 at 50 uM under visible light irradiation upto 20 mins by emission spectroscopy; type: ADME; details: buffer, pH 9, 20 min; summary of the method: as §6
[17] = Drug release in 1: 9 DMSO/PBS at pH 4 at 50 uM under visible light irradiation upto 20 mins by emission spectroscopy; type: ADME; details: buffer, pH 4, 20 min; summary of the method: as §6
A549 [18] = experiment: Photocytotoxicity in human A549 cells assessed as reduction in cell viability preincubated for 1 hr followed by two-photon NIR light irradiation for 10 mins and measured after 72 hrs by MTT assay; details: A549, light or radiation study
[19] = as §3; type: cell-based; details: A549 cells; summary of the method: as §4
[20] = Dark toxicity in human MCF7 cells assessed as reduction in cell viability incubated for 72 hrs by MTT assay; type: cell-based; summary of the method: as §4

logP [1]: 2.1
Drug uptake [2]: Active
Drug metabolism (A549 [3]): Metabolite_Detected
Drug metabolism (A549 [4]): Tde
Drug uptake [5]: Active
Drug metabolism [15]: Active
Drug metabolism [16]: Active
Drug metabolism [17]: Active
SMILES: CCN(CC)c1ccc(/C=C/C(=O)OC[C@H]2O[C@@H](n3ccc(N)nc3=O)C(F)(F)[C@@H]2O)c(O)c1
Activity (A549 [6]): 13.9%
Activity (A549 [7]): 82.3%
IC50 (A549 [8]): 5050 nM
Activity (A549 [8]; time 73.5 hrs): Dose-Dependent Effect
Activity (A549 [9]): Non-Toxic
Activity (A549 [10]): Non-Toxic
Activity (A549 [11]): Tde
IC50 (MCF7): 5.45 µM
Activity (A549 [12]): 35%
Activity (A549 [13]): 47%
Activity (A549 [14]): 57%
IC50 (A549 [18]): 12.5 µM

SMILES: Nc1ccn([C@@H]2O[C@H](CO)[C@@H](O)C2(F)F)c(=O)n1 [GEMCITABINE]
IC50 (A549 [8]): 650 nM
IC50 at 72 h [19]: 750 nM
IC50 at 72 h [20]: 1460 nM
IC50 (MCF7): 1.36 µM
IC50 (A549 [18]): 0.8 µM
